Calls of active or inactive are those of the source. The rule behind the calls is not given here.
Columns and labels:
Triticum aestivum [1] = assay: Pre-emergence herbicidal activity against Triticum aestivum (wheat) assessed as germination seeds level at 50 mol/ha relative to untreated control; assay type: functional
In short: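 Pre-emergence greenhouse assay on T. aestivum sown in sterilized sand in celled flats, with the medium near neutral pH. Compound was applied in acetone/H₂O, DMSO/H₂O, acetone/DMSO or acetone/DMSO/H₂O/Tween 80 at 6.4–19.6 kg/ha. Percentage of germinated seeds was calculated against untreated control. Atrazine (2.5 kg/ha, 12 mol/ha) was the positive control. Run in duplicate; ANOVA.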

Triticum aestivum [2] = assay: Pre-emergence herbicidal activity against Triticum aestivum (wheat) assessed as reduction in aerial weight at 50 mol/ha relative to untreated control; assay type: functional; set-up: scale not given: the % may be the effect or the level left
In short: (§1)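 Wheat was grown in sterilized sand flats at near-neutral pH and treated pre-emergence at 6.4–19.6 kg/ha in acetone-, DMSO- or Tween 80-containing vehicles. Length of first leaf, aerial weight and radicular weight were compared with untreated control and scored 4 (100–80% reduction), 3 (79–50%), 2 (49–20%), 1 (19–1%) or 0 (increase). Atrazine 2.5 kg/ha was the positive control. Duplicate runs; ANOVA.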

Triticum aestivum [3] = assay: Stimulation of plant growth parameters in Triticum aestivum (wheat) assessed as increase in radicular weight at 50 mol/ha; assay type: functional, organism-based; in short: as §1
Triticum aestivum [4] = assay: Pre-emergence herbicidal activity against Triticum aestivum (wheat) assessed as reduction in length of the first leaf at 50 mol/ha relative to untreated control; assay type: functional; set-up: scale not given: the % may be the effect or the level left; in short: as §1
Triticum aestivum [5] = assay: Pre-emergence herbicidal activity against Triticum aestivum (wheat) assessed as reduction in radicular weight at 50 mol/ha relative to untreated control; assay type: functional; in short: as §1
Triticum aestivum [6] = assay: Post-emergence herbicidal activity against Triticum aestivum (wheat) at 50 mol/ha measured 10 days post compound application; assay type: functional, organism-based
In short: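 Post-emergence greenhouse test on T. aestivum, set up identically to the pre-emergence test: sterilized sand flats at near-neutral pH, application at 6.4–19.6 kg/ha in acetone/DMSO/water-based vehicles, and reduction of plant parameters versus untreated control scored on a 0–4 scale. Atrazine 2.5 kg/ha was the positive control. Duplicate; ANOVA.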

Triticum aestivum [7] = assay: Stimulation of plant growth parameters in Triticum aestivum (wheat) assessed as increase in length of the first leaf at 50 mol/ha; assay type: functional, organism-based
In short: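 Pre-emergence greenhouse whole-plant test on T. aestivum L. Seeds were grown in sterilized sand in celled flats, with the medium near neutral pH. Compound was applied in acetone/H₂O, DMSO/H₂O, acetone/DMSO or acetone/DMSO/H₂O/Tween 80 vehicle, at 6.4–19.6 kg/ha by weight. Length of first leaf was compared with untreated control, with a score of 0 marking an increase. Atrazine at 2.5 kg/ha was the positive control. Run in duplicate and analysed by ANOVA.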

Triticum aestivum [8] = assay: Stimulation of plant growth parameters in Triticum aestivum (wheat) assessed as increase in aerial weight at 50 mol/ha; assay type: functional, organism-based; in short: as §1

COC(=O)N/N=C/c1no[n+]([O-])c1C
Activity (Triticum aestivum [1]): 15%
Activity (Triticum aestivum [2]): 3%
Activity (Triticum aestivum [3]): Active
Activity (Triticum aestivum [4]): 3%

[O-][n+]1onc(-c2ccccc2)c1CN1CCN(c2ncccn2)CC1
Activity (Triticum aestivum [5]): inactive
Activity (Triticum aestivum [1]): 100%
Activity (Triticum aestivum [6]): inactive
Activity (Triticum aestivum [2]): inactive
Activity (Triticum aestivum [4]): inactive

COC(=O)N/N=C/c1ccc2c(c1)[n+]([O-])c(C)c(C)[n+]2[O-]
Activity (Triticum aestivum [7]): Active
Activity (Triticum aestivum [8]): Active
Activity (Triticum aestivum [1]): 100%
Activity (Triticum aestivum [3]): Active

O=C(Nc1ccc(Cl)cc1)c1ccc2c(c1)no[n+]2[O-]
Activity (Triticum aestivum [5]): 4%
Activity (Triticum aestivum [1]): 96%
Activity (Triticum aestivum [2]): 3%
Activity (Triticum aestivum [4]): 3%

O=C(c1ccc2c(c1)no[n+]2[O-])N1CCOCC1
Activity (Triticum aestivum [5]): 3%
Activity (Triticum aestivum [1]): 100%
Activity (Triticum aestivum [2]): 3%
Activity (Triticum aestivum [4]): 3%

Cc1c(C)[n+]([O-])c2cc(/C=N/NC(=O)NCCc3ccccc3)ccc2[n+]1[O-]
Activity (Triticum aestivum [5]): 1%
Activity (Triticum aestivum [7]): Active
Activity (Triticum aestivum [8]): Active
Activity (Triticum aestivum [1]): 100%

Cc1ccc2no[n+]([O-])c2c1 [6-METHYLBENZO[C][1,2,5]OXADIAZOLE1-OXIDE]
Activity (Triticum aestivum [5]): 3%
Activity (Triticum aestivum [1]): 100%
Activity (Triticum aestivum [2]): 3%
Activity (Triticum aestivum [4]): 3%

Cc1c(C=O)no[n+]1[O-]
Activity (Triticum aestivum [5]): 1%
Activity (Triticum aestivum [8]): Active
Activity (Triticum aestivum [1]): 100%
Activity (Triticum aestivum [4]): 1%

[O-][n+]1onc(-c2ccccc2)c1CNc1ccc(Br)cc1
Activity (Triticum aestivum [5]): 1%
Activity (Triticum aestivum [1]): 100%
Activity (Triticum aestivum [2]): 1%
Activity (Triticum aestivum [4]): 2%

O=C(O)c1ccc2no[n+]([O-])c2c1
Activity (Triticum aestivum [5]): 1%
Activity (Triticum aestivum [1]): 100%
Activity (Triticum aestivum [6]): inactive
Activity (Triticum aestivum [2]): 1%
Activity (Triticum aestivum [4]): 1%

O=Cc1ccc2no[n+]([O-])c2c1 [6-FORMYLBENZO[C][1,2,5]OXADIAZOLE1-OXIDE]
Activity (Triticum aestivum [1]): 100%
Activity (Triticum aestivum [2]): 1%
Activity (Triticum aestivum [3]): Active
Activity (Triticum aestivum [4]): 2%

Cc1c(/C=N/NC(N)=O)no[n+]1[O-]
Activity (Triticum aestivum [5]): 3%
Activity (Triticum aestivum [1]): 89%
Activity (Triticum aestivum [2]): 4%

Cc1c(/C=N/NC(N)=S)no[n+]1[O-]
Activity (Triticum aestivum [5]): 4%
Activity (Triticum aestivum [1]): 92%
Activity (Triticum aestivum [2]): 4%

COCCNC(=O)c1ccc2c(c1)no[n+]2[O-]
Activity (Triticum aestivum [5]): 1%
Activity (Triticum aestivum [1]): 100%
Activity (Triticum aestivum [2]): 1%
Activity (Triticum aestivum [4]): 2%

O=C(NCCc1ccccc1)N/N=C/c1ccc2c(c1)no[n+]2[O-]
Activity (Triticum aestivum [5]): 2%
Activity (Triticum aestivum [1]): 100%
Activity (Triticum aestivum [2]): 2%
Activity (Triticum aestivum [4]): 2%

CCCCCCNC(=O)N/N=C/c1no[n+]([O-])c1C
Activity (Triticum aestivum [5]): 3%
Activity (Triticum aestivum [1]): 95%
Activity (Triticum aestivum [2]): 4%
Activity (Triticum aestivum [4]): 3%

COc1ccc(NCc2c(-c3ccccc3)no[n+]2[O-])cc1
Activity (Triticum aestivum [5]): 1%
Activity (Triticum aestivum [1]): 100%
Activity (Triticum aestivum [2]): 1%
Activity (Triticum aestivum [4]): 1%

NC(=S)N/N=C/c1c(-c2ccccc2)no[n+]1[O-]
Activity (Triticum aestivum [5]): 3%
Activity (Triticum aestivum [8]): Active
Activity (Triticum aestivum [1]): 100%
Activity (Triticum aestivum [4]): 2%

COC(=O)N/N=C/c1c(-c2ccccc2)no[n+]1[O-]
Activity (Triticum aestivum [5]): 2%
Activity (Triticum aestivum [8]): Active
Activity (Triticum aestivum [1]): 100%
Activity (Triticum aestivum [4]): 2%

COC(=O)N/N=C/c1ccc2c(c1)no[n+]2[O-]
Activity (Triticum aestivum [5]): 3%
Activity (Triticum aestivum [1]): 75%
Activity (Triticum aestivum [2]): 1%
Activity (Triticum aestivum [4]): 1%

CCCCNC(=O)c1ccc2c(c1)no[n+]2[O-]
Activity (Triticum aestivum [5]): 3%
Activity (Triticum aestivum [1]): 46%
Activity (Triticum aestivum [2]): 3%
Activity (Triticum aestivum [4]): 3%

[O-][n+]1onc(-c2ccccc2)c1CNc1ccc(Cl)cc1
Activity (Triticum aestivum [5]): 1%
Activity (Triticum aestivum [1]): 100%
Activity (Triticum aestivum [2]): 1%
Activity (Triticum aestivum [4]): 1%

O=Cc1c(-c2ccccc2)no[n+]1[O-]
Activity (Triticum aestivum [5]): 1%
Activity (Triticum aestivum [8]): Active
Activity (Triticum aestivum [1]): 100%
Activity (Triticum aestivum [4]): 1%

COC(=O)N/N=C/c1ccc2nonc2c1
Activity (Triticum aestivum [7]): Active
Activity (Triticum aestivum [8]): Active
Activity (Triticum aestivum [1]): 100%
Activity (Triticum aestivum [3]): Active

O=C1c2ccccc2C(=O)N1Cc1c(-c2ccccc2)no[n+]1[O-]
Activity (Triticum aestivum [5]): 1%
Activity (Triticum aestivum [7]): Active
Activity (Triticum aestivum [8]): Active
Activity (Triticum aestivum [1]): 100%

[O-][n+]1onc(-c2ccccc2)c1CCl
Activity (Triticum aestivum [5]): 1%
Activity (Triticum aestivum [1]): 100%
Activity (Triticum aestivum [6]): inactive
Activity (Triticum aestivum [2]): 1%
Activity (Triticum aestivum [4]): 1%

[O-][n+]1onc2ccccc21 [BENZO[C][1,2,5]OXADIAZOLE 1-OXIDE]
Activity (Triticum aestivum [5]): inactive
Activity (Triticum aestivum [1]): 100%
Activity (Triticum aestivum [6]): inactive
Activity (Triticum aestivum [2]): inactive
Activity (Triticum aestivum [4]): inactive
